Shown are actives, neighbours in structure and some others; about 3% of the full set was active somewhere.
SENP8 block-1 = SENP8 protease inhibition | Q96LD8 | purified SENP8, Z-RLRGG-aminoluciferin cleavage, luminescence | inhibition, % at 10 µM | 1.2% of 330,000 active; in the data active means inhibition above about 50%
Target sequence (Q96LD8 whole entry, looked up): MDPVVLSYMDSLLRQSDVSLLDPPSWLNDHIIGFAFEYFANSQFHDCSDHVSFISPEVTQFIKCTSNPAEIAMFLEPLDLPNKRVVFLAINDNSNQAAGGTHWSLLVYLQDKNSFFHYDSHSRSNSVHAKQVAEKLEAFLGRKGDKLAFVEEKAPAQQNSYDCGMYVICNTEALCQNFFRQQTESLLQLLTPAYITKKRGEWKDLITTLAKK
UBC13 inh = blocks human UBC13 polyubiquitin chain formation | inhibition, % at 20 µM | 0.47% of 330,000 active | P61088 | AID 485273 | TR-FRET; in the data active means inhibition above about 45%, passing the limit was not always enough
Apaf-1 inh = human Apaf-1 inhibition; 0.71% of 330,000 active; AID 489030; O14727; inhibition, % at 20 µM; reconstituted apoptosome caspase-3 activity, DEVD-Rh110 fluorescence; active means inhibition of at least 40% at 20 µM
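Material: reconstituted apoptosome with Apaf-1, cytochrome c, caspase-9, procaspase-3, dATP; medium: pH 7.5 Hepes buffer with CHAPS, BSA, DTT; also added: cytochrome c and DEVD-Rh110 substrate; timing: 30 min plus 50 min, RT; signal: Rh110 fluorescence intensity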
SENP8 block-2 = SENP8 (human) protease inhibition | Q96LD8 | recombinant SENP8, Nedd8 substrate fluorescence | inhibition, % at 20 µM | 0.64% of 360,000 active | AID 602440; in the data active means inhibition mostly above about 40%, no sharp cut-off; inactive means mostly below about 27%
SENP7 block = SENP7 protease inhibition | inhibition, % at 5 µM | 1.5% of 330,000 active | recombinant SENP7, Z-RLRGG-aminoluciferin luminescence, 40 min | Q9BQF6;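 active means inhibition above about 50% at the single test dose, limit read from the data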
Target sequence (Q9BQF6 706-1050 limits assumed): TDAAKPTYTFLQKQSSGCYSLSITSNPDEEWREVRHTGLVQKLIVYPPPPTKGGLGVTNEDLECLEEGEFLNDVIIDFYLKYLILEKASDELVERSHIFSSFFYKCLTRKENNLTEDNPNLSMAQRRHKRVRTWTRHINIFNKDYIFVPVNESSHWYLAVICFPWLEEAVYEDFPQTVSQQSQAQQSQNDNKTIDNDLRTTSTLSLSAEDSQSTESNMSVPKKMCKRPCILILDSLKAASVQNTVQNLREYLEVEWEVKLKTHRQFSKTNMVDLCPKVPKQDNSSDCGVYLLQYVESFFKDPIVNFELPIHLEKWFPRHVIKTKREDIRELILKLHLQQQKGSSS
SENP6 block = SENP6 protease inhibition. Recombinant SENP6 catalytic domain, aminoluciferin luminescence. inhibition, % at 10 µM. 1.8% of 330,000 active. AID 2599;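 active means inhibition above about 50% at the single tested dose, limit read from the data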
A number is an active result; n = inactive; x = no result shown.

SMILES	SENP8 block-1	UBC13 inh	Apaf-1 inh	SENP8 block-2	SENP7 block	SENP6 block
O=C(Nc1ccccc1)O[C@@H]1C[C@H]2CCC(=O)N3CC[C@@H](C1)[C@@H]23	54.6	n	n	x	59.8	56.4
Cn1cccc1C(=O)C(=O)Nc1cccc(Cl)c1Cl	n	n	n	n	89	n
CC1(C(=O)NCc2ccccc2)CSCC(=O)N1CC(F)(F)F (centres undefined)	x	x	x	n	x	x
Cc1cc(C)cc(NC(=O)Nc2ccc(-n3ccc(C(F)(F)F)n3)cc2)c1	n	n	n	n	n	n
CCC(=O)N1CCN=C1SCc1c(F)cccc1Cl	n	n	n	n	n	n
CCCc1ccc(OCC(=O)O)cc1	n	n	n	n	n	n
Cc1cc(C(=O)N(C)CC(=O)Nc2ccc(F)c(F)c2F)no1	n	n	n	n	n	n
COc1ccc(C(=O)/C=C/Nc2ccccn2)c(OC)c1	n	n	n	n	n	n
Cc1ccc(C(=O)NCCCNC(=O)c2ccc(Cl)cc2)cn1	n	n	n	n	n	n
O=C(Cc1cccs1)N/N=C/C=C/c1ccco1	n	n	n	n	n	n
O=C1CCC(C(=O)OCC(=O)N2N=C3/C(=C/c4ccccc4)CCCC3C2c2ccccc2)N1 (centres undefined)	n	n	43	n	n	n
CN(C)CCCN(C(=O)c1ccc(S(=O)(=O)N(C)C2CCCCC2)cc1)c1nc2ccc(Br)cc2s1	n	n	n	n	n	n
CCCCCCCCCCCCCCCC[N+](C)(C)CC	n	91	87	n	n	n
CCCCNC(=O)Cn1c(=O)c2c(ncn2CC)n(Cc2ccccc2)c1=O	n	n	n	n	n	n
CCc1nc2c(OCCC3CCCCC3)cccn2c1N(C)C(=O)c1ccc(C)cc1	x	x	x	n	x	x
CCC(=O)Nc1c(C#N)c2nc3ccccc3nc2n1C1CCCCC1	n	n	n	n	n	n
COC1=CC(=O)c2nc(Cl)ccc2C1=O	x	x	x	88	x	x
Cc1cc(-c2csc(NC(=O)c3ccc(=O)n(C)n3)n2)c(C)n1CC1CCCO1 (centres undefined)	n	n	n	43	n	n
CCc1ccc(C(=O)COC(=O)c2cccs2)cc1	91	n	n	n	97	n
COc1ccc(NC(=O)Nc2ccc(F)c(Cl)c2)cc1	n	n	n	n	51.5	n
O=C1C2C3C=CC(C3)C2C(=O)N1CNc1ccc(O)cc1 (centres undefined)	n	n	94	x	n	72
CC[n+]1c(/C=C/c2ccc(N(C)C)cc2)ccc2ccccc21	x	x	x	47.0	x	x
COc1ccc(-c2nc3ccccn3c2C=O)cc1	n	n	n	n	55	62
COc1ccc(NC(=S)NC(NC(=O)CCl)C(Cl)(Cl)Cl)c([N+](=O)[O-])c1 (centres undefined)	n	n	n	52	n	n
CC(C(=O)Nc1ccc(O)cc1C(=O)O)N1C(=O)/C(=C\c2cccs2)SC1=S (centres undefined)	n	n	n	62	n	n
SMILES	SENP8 block-1	UBC13 inh	Apaf-1 inh	SENP8 block-2	SENP7 block	SENP6 block
COc1ccc(/C=C/C(=O)c2cc3c(cc2N)OCO3)cc1	96	n	n	n	96	95
CCOc1ccccc1N1CC(C(=O)NC2CCCCCC2)CC1=O (centres undefined)	n	n	n	n	n	n
COc1cccc2c1C(=O)c1c(O)c3c(c(O)c1C2=O)CC(O)(C(C)=O)CC3OC1CC(N(C)C)C(O)C(C)O1 (centres undefined)	x	x	x	48.9	x	x
CC1Sc2ccc(S(=O)(=O)CCC(=O)NC3CCCC(C)C3C)cc2NC1=O (centres undefined)	n	n	n	n	n	n
CCOc1ccc(NC(=O)CN(C)C(=O)c2ccccc2OCc2c(C)noc2C)cc1OCC	n	n	57	n	n	n
CCn1cnc2cc(NCc3nc4ccccc4n3Cc3ccccc3)ccc21	n	n	n	n	n	n
Cc1ccc(/C=C2\S/C(=N/S(=O)(=O)c3cccs3)NC2=O)cc1	n	n	n	n	n	n
COc1cc(/C=C2/SC(=S)NC2=O)ccc1OS(=O)(=O)c1ccc(C)cc1	n	n	n	n	n	n
Cc1occc(=O)c1OCc1ccc(Cl)cc1Cl	n	n	n	n	n	n
CC(C)c1ccc(O)c(C(=O)c2cnn(-c3ccccc3)c2)c1	n	n	n	n	n	n
Cc1ccccc1/C=N/NC(=O)c1sccc1C	95	n	n	n	99	96
Cc1nn(Cc2ccc(Cl)cc2Cl)c(C)c1NC(=O)c1ccc(COc2cc(Cl)ccc2Cl)o1	n	n	n	n	n	n
C=CCNC(=O)c1cc(C(=O)C(C)c2ncc(C(F)(F)F)cc2Cl)c[nH]1 (centres undefined)	n	n	n	n	n	n
COc1ccc(-c2nc(-c3ccc(Br)o3)no2)cc1OC	n	n	n	n	n	n
S=C(Nc1ccccc1)N1N=CCC1c1ccccc1 (centres undefined)	n	n	n	n	n	n
O=C(N/N=C\c1ccc(Oc2ccccc2)cc1)c1csnn1	71	n	n	n	77	75
C/C(=N/OC(=O)c1ccc(Cl)cc1Cl)c1oc(C)nc1C	82.8	n	n	n	87.1	90.2
CCOc1ccc(-n2c(C)nc(O)c2N=Nc2ccccc2)cc1	n	n	n	43.0	n	n
C=CCN1C(=O)/C(=C/c2ccsc2)SC1=S	n	n	n	46	n	n
CN(C)c1ccc(/C=N/N2CCN(c3ccccn3)CC2)cc1	62.0	n	n	n	77.7	74.5
COc1cccc(/C=N/Nc2ncccc2[N+](=O)[O-])c1OC	95.1	n	n	n	98.3	98.5
Nc1ccc(OCc2ccccc2)cc1	n	n	n	n	n	n
Cc1c(C#N)c(O)n(CCO)c(=O)c1N=Nc1ccc(S(N)(=O)=O)cc1	n	n	n	n	n	n
Nc1nc2c(s1)CCc1c-2cnn1-c1ccccc1	n	n	93	n	n	62
CCCc1cc(=O)[nH]c2nnc(SCC(=O)NC3CCCCC3)n12	n	n	n	n	n	n
SMILES	SENP8 block-1	UBC13 inh	Apaf-1 inh	SENP8 block-2	SENP7 block	SENP6 block
COc1cc(OC)c(C(=O)/C=C/c2ccccc2)c(O)c1O	n	n	n	45.3	n	n
Cc1nc(-c2coc3cc(C)c(N=O)c(O)c3/c2=N\N)cs1	n	n	n	n	n	n
Cc1ccc2c(c1)N=C(c1ccccc1)CC(C(Cl)Cl)=N2	53	n	n	n	n	74
CC(C)(C)c1ccc(COc2ccsc2C(=O)O)cc1	n	n	n	n	n	n
Cc1cc(C)nc(SCc2csc(-c3ccccc3)n2)n1	n	n	n	n	n	60
O=C(CN1CCN(S(=O)(=O)N2CCCCC2)CC1)Nc1ccc(Cl)c(Cl)c1	n	n	n	n	n	n
CCOC(=O)c1cc(-c2ccccc2)sc1NC(=O)c1ccc(OC)cc1	n	n	n	x	n	n
O=C1NC(=O)C([N+](=O)[O-])=C(O)C1=O	x	x	x	n	x	x
